experiment: Toxicity liver stage against HepG2, at 10uM; type: cell-based; set-up: test concentration 10 uM, cell line HepG2-A16-CD81EGFP; settings: human, HepG2-A16-CD81EGFP cells; read-out: INHIBITION
Outline: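 Uninfected HepG2-A16-CD81EGFP cells, 3 × 10^3 per well, 1536-well, plated on prespotted compound at 10 μM final, parasite-free screening media added to match infected plates; puromycin 10 μM positive, DMSO 0.5% negative; run in parallel with 48 h PbLuc assay at 37 °C, 5% CO2; viability by CellTiter-Glo luminescence, normalized to controls.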

**Q.** With `CN1C(=O)C2(CC(=O)Nc3[nH]ncc32)c2cc(Cl)ccc21` (stereo not given) as the compound, how does the cytotoxicity at 10 µM read?
**A.** Its cytotoxicity at 10 µM is -1.89%.

**Q.** For `COC1CCN(C(=O)Cn2ccc3ccccc32)CC1`, which cytotoxicity at 10 µM is on record?
**A.** Its cytotoxicity at 10 µM is -12.7%.

**Q.** For `O=S(=O)(c1cc(F)cc(F)c1)N1CCC(Oc2ccc(Cl)cn2)CC1`, which cytotoxicity at 10 µM is on record?
**A.** The cytotoxicity at 10 µM was -4.63%.

**Q.** Which cytotoxicity at 10 µM does the source give for `CCC(CNC(=O)OC)(OC)c1ccccc1` (stereo not given) here?
**A.** The cytotoxicity at 10 µM was 1.37%.

**Q.** For `CN1CC[C@@H]2[C@@H]1CCN2Cc1ccc2c(c1)OCO2`, which cytotoxicity at 10 µM is on record?
**A.** Its cytotoxicity at 10 µM is 3.11%.

**Q.** With `CN1CC2(CCCCN2C(=O)c2ccsc2)CC1=O` (stereo not given) as the compound, how does the cytotoxicity at 10 µM read?
**A.** The cytotoxicity at 10 µM was 2.73%.

**Q.** For `O=C(NCCc1ccncc1)[C@H]1CC[C@@H]2[C@@H](CCN2C2CCC2)O1`, which cytotoxicity at 10 µM is on record?
**A.** The cytotoxicity at 10 µM was -2.3%.

**Q.** Which cytotoxicity at 10 µM does the source give for `Cn1nnc2c1C(COCC1CC1)CN(C(=O)Cc1ccccn1)C2` (stereo not given) here?
**A.** Its cytotoxicity at 10 µM is 13.5%.

**Q.** For `Cc1nc(N2CCN(C(=O)C3CCCC3)CC2)c2c(n1)c(C)nn2C`, which cytotoxicity at 10 µM is on record?
**A.** The cytotoxicity at 10 µM was 6.97%.

**Q.** Which cytotoxicity at 10 µM does the source give for `CCn1cc(CN(C)S(=O)(=O)c2ccccc2)cn1` here?
**A.** The cytotoxicity at 10 µM was 11.9%.

**Q.** With `Cc1c(Cl)cccc1N1CC(c2nnc(N)s2)CC1=O` (stereo not given) as the compound, how does the cytotoxicity at 10 µM read?
**A.** The cytotoxicity at 10 µM was 7.38%.

**Q.** With `Cc1nn(C)c(C)c1NC(=O)CCn1ncc2ccccc21` as the compound, how does the cytotoxicity at 10 µM read?
**A.** Its cytotoxicity at 10 µM is 10.8%.

**Q.** For `COc1ccc(C2=NOC(CO)C2)cc1` (stereo not given), which cytotoxicity at 10 µM is on record?
**A.** The cytotoxicity at 10 µM was 11.2%.

**Q.** Which cytotoxicity at 10 µM does the source give for `CC(=O)N1CCCCC[C@@H]2[C@@H]1[C@H](c1cccc(F)c1)CN2C(=O)C1CC1` here?
**A.** Its cytotoxicity at 10 µM is 6.75%.

**Q.** For `COc1ccccc1C1(O)CCCN(C(=O)c2csc(C(C)=O)c2)C1` (stereo not given), which cytotoxicity at 10 µM is on record?
**A.** The cytotoxicity at 10 µM was -1.41%.

**Q.** For `COc1cccc(CCC2CCCCN2)c1` (stereo not given), which cytotoxicity at 10 µM is on record?
**A.** The cytotoxicity at 10 µM was -1.73%.

**Q.** Which cytotoxicity at 10 µM does the source give for `Cc1cc(-c2cnc(N3CCNC(=O)C3)nc2-c2ccc(C)o2)on1` here?
**A.** Its cytotoxicity at 10 µM is -5.77%.

**Q.** With `CS(=O)(=O)CCC(=O)N1CCC(c2cccc(F)c2)C1` (stereo not given) as the compound, how does the cytotoxicity at 10 µM read?
**A.** The cytotoxicity at 10 µM was 3.71%.

**Q.** With `Cc1cc(NC(=O)CN2CCc3c(nc(C(C)C)n3C)C2)n(C)n1` as the compound, how does the cytotoxicity at 10 µM read?
**A.** Its cytotoxicity at 10 µM is -4.94%.

**Q.** With `CCc1ocnc1C(=O)Nc1ccc2ccn(CCN(C)C)c2c1` as the compound, how does the cytotoxicity at 10 µM read?
**A.** The cytotoxicity at 10 µM was 4.81%.

**Q.** Which cytotoxicity at 10 µM does the source give for `CC(=O)N1CCC(CCNC(C)Cc2ccc(F)cc2)CC1` (stereo not given) here?
**A.** Its cytotoxicity at 10 µM is -11.4%.

**Q.** For `Cc1n[nH]c(C)c1NC(=O)NCc1cc[nH]n1`, which cytotoxicity at 10 µM is on record?
**A.** The cytotoxicity at 10 µM was -5.18%.

**Q.** With `O=C(c1ccc2c(c1)[nH]c(=O)n2C1CCCC1)N1CCCSCC1` as the compound, how does the cytotoxicity at 10 µM read?
**A.** Its cytotoxicity at 10 µM is -41.2%.

**Q.** For `Cc1ccc(N2CCc3ncnc(C)c3CC2)nn1`, which cytotoxicity at 10 µM is on record?
**A.** Its cytotoxicity at 10 µM is -93.6%.

**Q.** With `CO[C@H]1CO[C@@]2(CCCN(C(=O)N(C)C)C2)C1` as the compound, how does the cytotoxicity at 10 µM read?
**A.** Its cytotoxicity at 10 µM is -97.4%.

**Q.** With `CCOCCn1nc(C)cc1C(=O)N(C)Cc1cccc2ncccc12` as the compound, how does the cytotoxicity at 10 µM read?
**A.** The cytotoxicity at 10 µM was 4.2%.

**Q.** With `CCCn1nccc1C(=O)N1CCCC(C(=O)CCc2ccccc2)C1` (stereo not given) as the compound, how does the cytotoxicity at 10 µM read?
**A.** Its cytotoxicity at 10 µM is -1.08%.

**Q.** With `O=C(Nc1ccc(F)c(F)c1)N1CCC2(CCC(=O)N(C3CC3)C2)CC1` as the compound, how does the cytotoxicity at 10 µM read?
**A.** Its cytotoxicity at 10 µM is -0.381%.

**Q.** Which cytotoxicity at 10 µM does the source give for `Cc1ccc(C(=O)N2CCCC(Nc3ccc(F)cc3)C2)cc1` (stereo not given) here?
**A.** The cytotoxicity at 10 µM was -3.53%.

**Q.** With `CCn1nc(C)cc1C(=O)N1CCCN(CCCc2ccccc2)CC1` as the compound, how does the cytotoxicity at 10 µM read?
**A.** The cytotoxicity at 10 µM was -1.45%.

**Q.** For `CN1CCCN(S(=O)(=O)c2cccc(C(=O)N3CCCCCC3)c2)CC1`, which cytotoxicity at 10 µM is on record?
**A.** Its cytotoxicity at 10 µM is -5.9%.

**Q.** Which cytotoxicity at 10 µM does the source give for `CCc1nnc(SCC(=O)N2CCc3[nH]nc(C4CCC4)c3C2)o1` here?
**A.** Its cytotoxicity at 10 µM is -5.22%.

**Q.** With `Cc1noc(CN(C)CC(c2cccs2)N2CCOCC2)n1` (stereo not given) as the compound, how does the cytotoxicity at 10 µM read?
**A.** Its cytotoxicity at 10 µM is -0.524%.

**Q.** Which cytotoxicity at 10 µM does the source give for `Cc1cccc(C(CNC(=O)NCc2cc[nH]n2)N2CCOCC2)c1` (stereo not given) here?
**A.** Its cytotoxicity at 10 µM is -9.19%.

**Q.** For `CCn1nc2c(cc1=O)CN(Cc1nc(-c3ccco3)no1)CC2`, which cytotoxicity at 10 µM is on record?
**A.** The cytotoxicity at 10 µM was -3.34%.

**Q.** For `Cn1cc(C2CCCN2Cc2csc(Cc3ccccc3)n2)cn1` (stereo not given), which cytotoxicity at 10 µM is on record?
**A.** The cytotoxicity at 10 µM was -1.19%.

**Q.** Which cytotoxicity at 10 µM does the source give for `CCN1CCN(C2CCN(Cc3noc(C4CC4)n3)CC2)C1=O` here?
**A.** The cytotoxicity at 10 µM was -8.69%.

**Q.** Which cytotoxicity at 10 µM does the source give for `COCC(C)NC(=O)c1cc(C)n(-c2cccc(OC)c2)c1C` (stereo not given) here?
**A.** Its cytotoxicity at 10 µM is -13.9%.

**Q.** With `c1ccc2cc(OCCCN3CCn4c(nnc4C4CC4)C3)ccc2c1` as the compound, how does the cytotoxicity at 10 µM read?
**A.** The cytotoxicity at 10 µM was -11.3%.

**Q.** With `Cc1cnn(CC2CCCCN2C(=O)c2ccc3nncn3c2)c1` (stereo not given) as the compound, how does the cytotoxicity at 10 µM read?
**A.** Its cytotoxicity at 10 µM is -8.66%.

**Q.** With `Cc1ccccc1OCCN(C)C(=O)NC(C)c1nncn1C` (stereo not given) as the compound, how does the cytotoxicity at 10 µM read?
**A.** Its cytotoxicity at 10 µM is -12.5%.

**Q.** For `O=C(Cc1ccccn1)N1CC[C@]2(C[C@@H](Oc3ncccc3F)CO2)C1`, which cytotoxicity at 10 µM is on record?
**A.** Its cytotoxicity at 10 µM is -5.79%.

**Q.** Which cytotoxicity at 10 µM does the source give for `O=C(NCCc1cccnc1)c1nc2c(s1)CCCN2C(=O)C1CC1` here?
**A.** Its cytotoxicity at 10 µM is -91.5%.

**Q.** Which cytotoxicity at 10 µM does the source give for `CNC(=O)NCC1CCC2(CCN(C(=O)c3ccccn3)CC2)CO1` (stereo not given) here?
**A.** Its cytotoxicity at 10 µM is -102%.

**Q.** With `CCN1CCc2c(CNC(=O)c3nccn3C)cncc2C1` as the compound, how does the cytotoxicity at 10 µM read?
**A.** Its cytotoxicity at 10 µM is -109%.
